Data from ChEMBL document CHEMBL3779860, “A Designed Tryptophan- and Lysine/Arginine-Rich Antimicrobial Peptide with Therapeutic Potential for Clinical Antibiotic-Resistant Candida albicans Vaginitis” (J Med Chem, 2016).
The source made the active and inactive calls. The calls are words filed in the database; no cut-off is given here.

Legend:
Candida albicans [1] = test: Antimicrobial activity against antibiotic resistant Candida albicans clinical isolate 08032815 compound treated in PBS solution measured after 36 hrs by disc diffusion method; format: functional; details: isolate 08032815, 36 h
How it was run: (§1)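 Salt-tolerance test: peptide at 2 mg/mL was prepared in sterile ddH2O, in 150 mM NaCl, or in PBS (150 mM NaCl, 2.7 mM KCl, 1.5 mM KH2PO4, 8 mM K2HPO4, pH 7.2). Anti-C. albicans activity was then assessed by inhibition zone on Sabouraud medium with 0.7% agar.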

Candida albicans [2] = test: Antimicrobial activity against antibiotic resistant Candida albicans clinical isolate 08032710 compound treated in double distilled water measured after 36 hrs by disc diffusion method; format: functional; details: isolate 08032710, 36 h; how it was run: as §1
Candida albicans [3] = test: Antimicrobial activity against antibiotic resistant Candida albicans after 6 hrs by disc diffusion method in presence of human plasma; format: functional, organism-based
How it was run: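 Peptide mixed with human plasma (final concentration 100 µM) at 37°C for up to 24 h. 10 µL aliquots were applied to C. albicans in Sabouraud medium with 0.7% agar. Inhibition zone diameters were read after 36 h.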

[4] = Ratio of HC50 for human RBC to MIC for Candida albicans ATCC 2002
HEK293 = test: Cytotoxicity against HEK293 cells assessed as cell viability at 0.39 to 100 ug/ml after 24 hrs by MTT assay; format: cell-based; details: human, hek293, 24 h
How it was run: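 HEK293 seeded at 1 × 10^5 cells/mL in DMEM with 10% fetal calf serum and penicillin-streptomycin, 37 °C, 5% CO2. Cells exposed to sample for 24 h, then given MTT (5 mg/mL); formazan dissolved in DMSO and read at 570 nm. Done in triplicate.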

Candida albicans [5] = test: Antimicrobial activity against antibiotic resistant Candida albicans clinical isolate 08030401 after 16 hrs by broth dilution method; format: functional; details: isolate 08030401, 16 h
How it was run: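 Broth microdilution in Sabouraud liquid medium. Samples are stocks in 0.9% NaCl, 10 µL added to 90 µL broth plus 100 µL of 2 × 10^5 CFU/mL yeast suspension. Incubated 16 h at 28°C, growth read by A600. MIC is the lowest concentration completely inhibiting growth; mean of three independent experiments.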

[6] = Induction of hemolysis in human RBC at 320 ug/mL after 30 mins; format: cell-based, Erythrocyte; details: red blood cells, read-out: Activity
How it was run: (§2)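 Serial dilutions were incubated with human erythrocytes for 30 min at 37°C. Supernatant absorbance was read at 540 nm after centrifugation. Hemolysis is expressed as % of the 1% Triton X-100 lysis value, pooled from three independent experiments. The highest concentration tested was 320 µg/mL.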

[7] = Hemolytic activity in human RBC after 30 mins; format: ADME, cell-based, Erythrocyte; how it was run: as §2
Staphylococcus aureus = test: Antimicrobial activity against Staphylococcus aureus ATCC 2592 assessed as inhibition of […] growth after 16 hrs by broth dilution method; format: functional; details: ATCC 2592, 16 h
How it was run: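 Broth dilution in LB broth; 100 µL of 2 × 10^5 CFU/mL bacterial suspension plus 10 µL sample (stock series in 0.9% NaCl) in 90 µL broth, 37°C for 16 h. Growth read as A600; MIC is the lowest concentration completely inhibiting growth. Mean of three independent experiments run in duplicate.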

Candida albicans [8] = test: Antimicrobial activity against antibiotic resistant Candida albicans clinical isolate 08030809 assessed as clone count at MIC after 3 hrs by colony counting assay (reference value: 3687 +/- 543 CFU); format: functional
Candida albicans [9] = test: Antimicrobial activity against antibiotic resistant Candida albicans clinical isolate 08030809 assessed as clone count at MIC after 6 hrs by colony counting assay (reference value: 14536 +/- 2467 CFU); format: functional
Candida albicans [10] = test: Antimicrobial activity against antibiotic resistant Candida albicans clinical isolate 08030809 assessed as clone count at 5 times MIC after 1 hr by colony counting assay (reference value: 228 +/- 23 CFU); format: functional
Candida albicans [11] = test: Antimicrobial activity against antibiotic resistant Candida albicans clinical isolate 08030809 assessed as clone count at 5 times MIC after 6 hrs by colony counting assay (reference value: 14536 +/- 2467 CFU); format: functional
Candida albicans [12] = test: Antimicrobial activity against antibiotic resistant Candida albicans clinical isolate 08030809 assessed as clone count at 5 times MIC after 12 hrs by colony counting assay (reference value: 54153 +/- 8769 CFU); format: functional
Candida albicans [13] = test: Antimicrobial activity against antibiotic resistant Candida albicans clinical isolate 08030809 assessed as clone count at 10 times MIC after 1 hr by colony counting assay (reference value: 228 +/- 23 CFU); format: functional
Candida albicans [14] = test: Antimicrobial activity against antibiotic resistant Candida albicans clinical isolate 08030809 assessed as clone count at MIC after 10 mins by colony counting assay (reference value: 102 +/- 11 CFU); format: functional
Candida albicans [15] = test: Antimicrobial activity against antibiotic resistant Candida albicans clinical isolate 08030809 assessed as clone count at MIC after 30 mins by colony counting assay (reference value: 156 +/- 16 CFU); format: functional
Mus musculus [16] = test: Antiinflammatory activity in antibiotic resistant Candida albicans clinical isolate 08030809 induced mouse vaginitis model assessed as reduction in IL-10 secretion in vaginal tissue administered as intravaginal instillation measured on day 10 by ELISA; format: functional, organism-based; details: Vagina
How it was run: (§3)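 Same estradiol-primed mouse model, infected intravaginally with C. albicans 08030809 and treated by intravaginal instillation (20 µL/mouse). Vaginal canals excised on day 10 of treatment and homogenised in 0.9% NaCl. Supernatant taken after 2,000 g for 15 min. TNF-α, IL-6, IL-1β and IL-10 measured by ELISA. Mean ± SE of three independent experiments; unpaired t-test versus vehicle.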

Candida albicans [17] = test: Antimicrobial activity against antibiotic resistant Candida albicans clinical isolate 08030809 assessed as clone count at 5 times MIC after 30 mins by colony counting assay (reference value: 156 +/- 16 CFU); format: functional
Mus musculus [18] = test: Antiinflammatory activity in antibiotic resistant Candida albicans clinical isolate 08030809 induced mouse vaginitis model assessed as reduction in TNF-alpha secretion in vaginal tissue at 20 ug administered as intravaginal instillation measured on day 10 by ELISA; format: functional, Vagina; how it was run: as §3
Mus musculus [19] = test: Antiinflammatory activity in antibiotic resistant Candida albicans clinical isolate 08030809 induced mouse vaginitis model assessed as reduction in IL-1beta secretion in vaginal tissue at 20 ug administered as intravaginal instillation measured on day 10 by ELISA; format: functional, Vagina; how it was run: as §3
Candida albicans [20] = test: Antimicrobial activity against antibiotic resistant Candida albicans clinical isolate 08030809 in mouse vaginitis model assessed as colony count in lavage liquid of vagina at 50 ug administered as intravaginal instillation measured on day 16; format: functional
Candida albicans [21] = test: Effect on cell morphology in antibiotic resistant Candida albicans clinical isolate 08030809 assessed as cell swelling at MIC to 2.5 times MIC after 30 mins by scanning electron microscopy; format: functional, organism-based
How it was run: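 Exponential-phase C. albicans 08030809 was washed in PBS and resuspended in Sabouraud medium. Cells were treated 30 min at 37°C alongside a vehicle control. They were then fixed in 2.5% glutaraldehyde (4°C, 2 h) and 1% osmium tetroxide, dehydrated through graded ethanol, freeze-dried from tert-butanol, gold-coated and imaged by SEM. Images are typical of three experiments.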

With H-VKRWKKWRWKWKKWV-NH2 the MIC (Candida albicans [1]) was 2.79 µg/mL, the MIC (Candida albicans [2]) was 2.79 µg/mL and the Activity (Candida albicans [3]) was “Active”. The Ratio [4] was 542, the Activity (HEK293) was “Non-toxic” and the MIC (Candida albicans [5]) was 4.69 µg/mL. For the same substance, the hemolysis at 0.5 h, 320 ug/mL [6] was 3.1%, the HC10 ([7]; erythrocyte, 0.5 h) was greater than 320 µg/mL and the HC50 at 0.5 h ([7]; red blood cells) was greater than 320 µg/mL. It also gave an MIC (Staphylococcus aureus) of 1.17 µg/mL, an Activity (Candida albicans [8]) of 0 CFU and an Activity (Candida albicans [9]) of 0 CFU. For the same substance, the Activity (Candida albicans [10]) was 0 CFU, the Activity (Candida albicans [11]) was 0 CFU and the Activity (Candida albicans [12]) was 0 CFU. The Activity (Candida albicans [13]) was 0 CFU, the Activity (Candida albicans [14]) was 15 CFU and the Activity (Candida albicans [15]) was 0 CFU. The Activity (Mus musculus [16]) was “Dose-dependent effect”, the Activity (Candida albicans [17]) was 0 CFU and the “inhibition (INH)” value (Mus musculus [18]) was 32%. For the same substance, the “inhibition (INH)” value (Mus musculus [19]) was 44%, the Activity (Candida albicans [20]) was 2.9 ×10³ CFU/ml and the Activity (Candida albicans [21]) was “Active”.
